From publication PMC3133600 (Journal of the American Chemical Society, 2011)
pEC50: −log10 of the molar value. Like-named read-outs stand apart in the source and are kept apart here.

Tests used:
[1] = system: HIF-1α levels in MCF7 cells; experiment: Cellular HIF-1α levels; assay type: cell-based, human; details: 24 hours
[2] = Stability in KYSE150 cell growth media; assay type: in vitro ADME; details: 37 °C, 48 hours, extraction with 3:1 chloroform:isopropanol
[3] = system: JMJD2C(1–420)-GFP fusion protein in HeLa cells; experiment: H3K9me3 immunostaining in HeLa cells ectopically expressing JMJD2C; assay type: cell-based, human; details: 10 μM, 48 hours
Summary of the method: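 HeLa cells were transfected with JMJD2C(1–420)-GFP, then treated with DMSO or 10 μM test compound. After 48 h they were immunostained with anti-H3K9me3 antibody and DAPI nuclear stain. H3K9me3 was compared in GFP-transfected cells.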

[4] = system: H3K4me3 and H3K9me3 levels in MCF7 cells; assay type: cell-based, human
C2C12 cells = experiment: Myotube formation in C2C12 cells; assay type: cell-based; details: C2C12 cells in differentiation media, 6 days
Summary of the method: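 C2C12 cells in differentiation media were given DMSO or test compound at 1, 2 or 4 μM. After 6 days they were immunostained with anti-myosin heavy chain antibody plus DAPI. MHC-positive myotubes were scored from the images.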

[5] = system: UTX-targeted genes Myog and CKm in C2C12 cells; experiment: RT-PCR of UTX-targeted genes during myogenesis; assay type: cell-based; details: differentiating C2C12 myoblast, 1, 2 and 4 μM, 6 days
Summary of the method: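 Differentiating C2C12 myoblasts were given DMSO or test compound (1, 2, 4 μM) in differentiation media. mRNA was collected after 6 days, and RT-PCR measured Myog and Ckm.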

[6] = target: FAD-dependent demethylase, LSD1 (Homo sapiens, UniProt O60341); experiment: LSD1 enzyme inhibition in vitro; assay type: biochemical; details: at up to 50 μM, the highest concentration tested
[7] = system: H3K4me3 and H3K9me3 levels in KYSE150 cells; assay type: cell-based
Summary of the method: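 KYSE150 cells were immunostained for H3K4me3 and H3K9me3 in a quantitative image-based assay. Image quantification gave half-maximal effective concentrations for each mark.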

[8] = system: class I or class II HDACs; experiment: HDAC enzyme inhibition in vitro; assay type: biochemical; details: at up to 50 μM, the highest concentration tested
[9] = system: JMJD2C-sensitive oesophageal carcinoma cell line KYSE150; experiment: KYSE150 growth inhibition assay; assay type: cell-based; details: read-out: GI50, KYSE150 cell growth; treatment for 48 hours
human JMJD2C(1–420) = target: T1, human JMJD2C(1–420) (Homo sapiens, UniProt Q9H3R0); assay type: biochemical; details: at up to 50 μM, the highest concentration tested
T1 sequence (Q9H3R0 1-420): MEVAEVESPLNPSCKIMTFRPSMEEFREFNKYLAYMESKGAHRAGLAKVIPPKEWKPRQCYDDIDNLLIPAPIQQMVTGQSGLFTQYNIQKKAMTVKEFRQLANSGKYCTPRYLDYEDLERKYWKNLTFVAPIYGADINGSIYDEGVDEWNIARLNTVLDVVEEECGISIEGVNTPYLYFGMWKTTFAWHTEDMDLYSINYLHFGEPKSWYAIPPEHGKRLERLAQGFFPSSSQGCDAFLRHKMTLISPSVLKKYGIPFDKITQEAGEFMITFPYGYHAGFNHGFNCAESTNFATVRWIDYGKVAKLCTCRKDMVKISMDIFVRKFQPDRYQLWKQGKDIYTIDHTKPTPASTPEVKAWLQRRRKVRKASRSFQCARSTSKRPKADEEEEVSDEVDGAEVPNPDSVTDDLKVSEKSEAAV

[10] = target: T2, JMJD2A (H3K9me3 and H3K36me3 demethylase) (Homo sapiens, UniProt O75164); experiment: JMJD2A enzyme inhibition in vitro; assay type: biochemical; details: at up to 50 μM, the highest concentration tested
T2 sequence (O75164 1-1064): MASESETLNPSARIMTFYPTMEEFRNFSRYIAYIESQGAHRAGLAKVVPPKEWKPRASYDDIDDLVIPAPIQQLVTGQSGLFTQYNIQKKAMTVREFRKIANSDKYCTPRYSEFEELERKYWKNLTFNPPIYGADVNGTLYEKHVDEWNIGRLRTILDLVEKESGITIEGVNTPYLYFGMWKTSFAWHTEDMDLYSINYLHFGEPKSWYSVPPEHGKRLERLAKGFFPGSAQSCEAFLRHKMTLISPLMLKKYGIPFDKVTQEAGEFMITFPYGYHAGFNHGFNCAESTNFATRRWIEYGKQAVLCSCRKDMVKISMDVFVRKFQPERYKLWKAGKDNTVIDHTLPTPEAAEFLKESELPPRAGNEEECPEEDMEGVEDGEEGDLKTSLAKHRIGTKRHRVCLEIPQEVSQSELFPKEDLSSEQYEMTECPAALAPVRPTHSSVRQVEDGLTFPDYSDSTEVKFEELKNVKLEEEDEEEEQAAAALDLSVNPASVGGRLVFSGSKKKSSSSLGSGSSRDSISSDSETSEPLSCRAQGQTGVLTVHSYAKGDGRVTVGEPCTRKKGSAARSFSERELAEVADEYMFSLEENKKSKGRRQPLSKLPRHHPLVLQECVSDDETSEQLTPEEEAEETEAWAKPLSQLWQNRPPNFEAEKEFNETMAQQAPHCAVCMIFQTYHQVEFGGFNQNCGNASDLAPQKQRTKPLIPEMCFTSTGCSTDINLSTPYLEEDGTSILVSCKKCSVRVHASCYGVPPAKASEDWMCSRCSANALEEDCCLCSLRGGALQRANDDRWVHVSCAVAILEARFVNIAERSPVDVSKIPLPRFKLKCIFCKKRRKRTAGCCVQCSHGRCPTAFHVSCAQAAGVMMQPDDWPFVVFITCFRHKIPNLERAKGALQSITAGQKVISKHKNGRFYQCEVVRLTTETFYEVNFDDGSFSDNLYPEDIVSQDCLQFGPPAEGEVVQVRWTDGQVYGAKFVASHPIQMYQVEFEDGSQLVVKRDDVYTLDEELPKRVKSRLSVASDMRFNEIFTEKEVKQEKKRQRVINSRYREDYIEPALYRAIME

[11] = system: histone methylation marks in KYSE150 cells; experiment: Western blotting of histone methylation marks in KYSE150 cells; assay type: cell-based; details: 48 hours
Summary of the method: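 KYSE150 cells received DMSO, DFO 150 μM or DMOG 1 mM as positive controls for Fe²⁺/α-ketoglutarate hydroxylase inhibition, or test compound at 5, 10 or 15 μM, for 48 h. Histone methylation marks were assessed by Western blot, with histone levels based on coomassie stain.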

[12] = DFO at 150 μM, DMOG at 1 and 2 mM

Row | Structure (SMILES) | cellular HIF-1α levels [1, 12] | recovered unchanged after incubation in cell growth media [2] | reduction of H3K9me3 level by JMJD2C(1–420)-GFP [3] | increase of the H3K9me3 mark [4] | pEC50 ([4]; read-out: EC50 for H3K4me3) | pEC50 ([4]; read-out: EC50 for H3K9me3) | concentration sufficient to prevent the formation of MHC-positive myotubes (C2C12 cells) | cellular HIF-1α levels ([1]; at up to 15 μM, the highest concentration tested) | expression of UTX-targeted genes Myog and CKm (RT-PCR) [5] | inhibition of enzymatic activity of LSD1 [6] | increase of the H3K9me3 mark [7] | pEC50 ([7]; read-out: EC50 for H3K4me3) | pEC50 ([7]; read-out: EC50 for H3K9me3) | inhibition of enzymatic activity of HDACs [8] | GI50 [9] | inhibition of enzymatic activity of JMJD2C (human JMJD2C(1–420)) | inhibition of enzymatic activity of JMJD2A [10] | methylation of H3K4, H3K9, H3K27 and H3K36 (Western blotting) ([11]; KYSE150 cells, 5, 10 and 15 μM, concentration-dependent) | cellular levels of H3K79me3 and H4K20me3 ([11]; KYSE150 cells)
1 | CC(=O)N(O)CCCCCNC(=O)CCC(=O)N(O)CCCCCNC(=O)CCC(=O)N(O)CCCCCN [DFO, desferoxamine] | significantly increased |  |  |  |  |  |  |  |  |  |  |  |  |  |  |  |  |  | 
2 | COC(=O)/C=C/C(=O)N(O)CCCCNCc1ccc(COC(=O)Nc2cccc3ccccc23)cc1 [Methylstat, methylstat] |  | 88% | reversed | 4.5 fold | 5.17 | 5.20 | 2 µM | did not affect | loss of expression | does not inhibit | 10.8 fold | 4.99 | 5.07 | does not inhibit | ~5.1 µM | does not inhibit | does not inhibit | induces hypermethylation | induces increased cellular levels
3 | COC(=O)CNC(=O)C(=O)OC [DMOG] | significantly increased |  |  |  |  |  |  |  |  |  |  |  |  |  |  |  |  |  | 
